Experiments:
[1] = target: ATP-dependent translocase ABCB1 (Homo sapiens, UniProt P08183); assay: Induction of nitrosylation of P-gp protein in FU-resistant human HCT8 cells at 0.25 to 1 uM incubated for 24 hrs by Western blotting method; assay type: cell-based; settings: hct-8, 24 h
In short: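 HCT-8/5-FU cells (1 × 10^6) treated in duplicate for 24 h with 0.25, 0.5 or 1 µM test compound or 1 µM reference, with or without PTIO. Lysates immunoprecipitated overnight at 4 °C with anti-nitrotyrosine antibody on protein G beads. Eluates blotted with specific anti-Pgp, anti-MRP1 or anti-BCRP antibodies and quantified by densitometry. Mean ± SD of three experiments.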

Mus musculus [2] = assay: Toxicity in male ICR mouse assessed as body weight level at 2.38 x 10^3 umol/kg administered as single dose via oral gavage measured on day 7 post treatment (reference value: 19.8 +/- 0.92 g); assay type: organism-based; settings: in vivo
Mus musculus [3] = assay: Toxicity in male ICR mouse assessed as body weight level at 2.38 x 10^3 umol/kg administered as single dose via oral gavage measured on day 14 post treatment (reference value: 19.5 +/- 0.85 g); assay type: organism-based; settings: in vivo

Sequence of ATP-dependent translocase ABCB1 (P08183 whole entry): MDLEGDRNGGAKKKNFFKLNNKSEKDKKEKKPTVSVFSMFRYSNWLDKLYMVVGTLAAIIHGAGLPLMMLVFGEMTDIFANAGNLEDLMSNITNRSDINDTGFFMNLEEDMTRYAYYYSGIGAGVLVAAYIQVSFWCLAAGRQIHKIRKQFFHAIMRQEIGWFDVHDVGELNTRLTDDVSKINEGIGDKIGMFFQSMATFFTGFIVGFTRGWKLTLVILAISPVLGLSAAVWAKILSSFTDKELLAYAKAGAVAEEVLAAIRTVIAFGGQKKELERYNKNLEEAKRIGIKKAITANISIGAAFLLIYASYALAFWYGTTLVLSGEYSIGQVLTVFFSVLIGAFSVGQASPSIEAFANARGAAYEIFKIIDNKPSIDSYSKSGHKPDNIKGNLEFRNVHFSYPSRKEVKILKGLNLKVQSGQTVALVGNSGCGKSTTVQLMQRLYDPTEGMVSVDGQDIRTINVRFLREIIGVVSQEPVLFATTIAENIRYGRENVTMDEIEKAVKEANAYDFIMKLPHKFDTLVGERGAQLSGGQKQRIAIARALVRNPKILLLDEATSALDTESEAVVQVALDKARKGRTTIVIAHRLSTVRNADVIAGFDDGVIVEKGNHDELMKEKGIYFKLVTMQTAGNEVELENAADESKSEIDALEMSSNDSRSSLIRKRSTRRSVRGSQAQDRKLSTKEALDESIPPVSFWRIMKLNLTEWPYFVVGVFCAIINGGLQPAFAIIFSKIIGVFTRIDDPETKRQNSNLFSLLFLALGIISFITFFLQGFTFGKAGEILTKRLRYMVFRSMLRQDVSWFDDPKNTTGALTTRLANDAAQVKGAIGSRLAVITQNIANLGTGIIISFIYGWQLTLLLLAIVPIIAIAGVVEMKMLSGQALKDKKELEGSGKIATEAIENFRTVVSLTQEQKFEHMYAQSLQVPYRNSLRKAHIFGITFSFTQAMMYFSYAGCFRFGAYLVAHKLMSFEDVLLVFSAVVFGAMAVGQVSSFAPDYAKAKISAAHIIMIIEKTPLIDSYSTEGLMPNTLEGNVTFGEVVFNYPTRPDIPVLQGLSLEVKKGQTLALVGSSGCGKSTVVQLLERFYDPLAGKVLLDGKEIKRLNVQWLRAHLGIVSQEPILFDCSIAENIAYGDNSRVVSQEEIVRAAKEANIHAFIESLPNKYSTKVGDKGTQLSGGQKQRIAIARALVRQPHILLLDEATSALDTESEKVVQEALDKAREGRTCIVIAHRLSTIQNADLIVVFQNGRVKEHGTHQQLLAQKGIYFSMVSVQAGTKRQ

SMILES: CC1(C)CC[C@]2(C(=O)NCC(=O)OCC#CCOc3no[n+]([O-])c3S(=O)(=O)c3ccccc3)CC[C@]3(C)[C@H](C(=O)C=C4[C@@]5(C)C=C(C#N)C(=O)C(C)(C)[C@@H]5CC[C@]43C)[C@@H]2C1
- Activity [1]: Dose-dependent effect
- Activity (Mus musculus [2]): 26.7 g
- Activity (Mus musculus [3]): 31.9 g

Source: ChEMBL document CHEMBL3414437, “Synthesis of CDDO-amino acid-nitric oxide donor trihybrids as potential antitumor agents against both drug-sensitive and drug-resistant colon cancer” (J Med Chem, 2015)
